{"source": "paper PMC2709241", "about": "(Archives of biochemistry and biophysics, 2008)", "key": {"[1]": {"target": "T1, wild-type human MDD (Homo sapiens, UniProt P53602)", "T1 sequence (P53602 1-400)": "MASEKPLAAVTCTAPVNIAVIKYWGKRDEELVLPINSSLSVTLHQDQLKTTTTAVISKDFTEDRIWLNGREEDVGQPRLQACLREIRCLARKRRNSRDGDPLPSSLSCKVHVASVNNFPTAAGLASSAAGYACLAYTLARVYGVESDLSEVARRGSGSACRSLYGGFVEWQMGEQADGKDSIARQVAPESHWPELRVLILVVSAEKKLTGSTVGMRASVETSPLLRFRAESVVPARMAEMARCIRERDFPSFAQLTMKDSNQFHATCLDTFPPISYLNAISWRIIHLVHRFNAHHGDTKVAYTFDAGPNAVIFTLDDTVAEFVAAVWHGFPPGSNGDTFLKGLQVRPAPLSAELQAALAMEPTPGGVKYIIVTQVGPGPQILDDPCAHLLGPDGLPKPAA", "experiment": "TNP-ATP fluorescence titration, Scatchard analysis, wild-type human MDD", "format": "binding", "outline": "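Purified His6-tagged enzyme, wild type or mutant, was held at a fixed concentration while TNP-ATP was titrated in at 25°C. Buffer: 50 mM Tris-Cl pH 7.0, 0.5 mM MgCl2, 1 mM DTT. TNP-ATP was quantified at A409 (ε 26 400 M-1 cm-1). Excitation was 409 nm; peak emission (530–538 nm) was corrected for free probe in buffer alone. Scatchard analysis: Kd from slope; n per 44 kDa subunit from x-intercept.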"}, "[2]": {"target": "T2, N-his tagged human MDD (Homo sapiens, UniProt P53602)", "T2 sequence (P53602 1-400)": "T1 sequence (P53602 1-400)", "experiment": "Steady-state kinetics of N-his tagged human MDD", "format": "biochemical", "conditions": "N-his tagged enzyme", "outline": "(§1)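 His6-tagged human enzyme from E. coli BL21(DE3) was Ni-Sepharose purified and quantified by Bradford. Spectrophotometric assay at 30°C: ADP formation coupled through pyruvate kinase/lactate dehydrogenase (4 U) to NADH oxidation, with A340 decrease followed. Started with mevalonate diphosphate; substrate varied; Michaelis-Menten fit.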"}, "[3]": {"target": "T3, N17A mutant human MDD (Homo sapiens, UniProt P53602, N17A)", "T3 sequence (P53602 1-400 N17A)": "T1 sequence (P53602 1-400) with N17A", "experiment": "Steady-state kinetics of N17A human MDD", "format": "biochemical", "conditions": "for Km: N17A", "outline": "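N17A mutant, made by QuikChange PCR, was expressed and Ni-Sepharose purified as for the wild type. Started with mevalonate diphosphate; substrate varied; Michaelis-Menten fit. Km(ATP) was measured with RS-MVPP raised to 8.8 mM.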"}, "[4]": {"target": "T4, S162A mutant human MDD (Homo sapiens, UniProt P53602, S162A)", "T4 sequence (P53602 1-400 S162A)": "T1 sequence (P53602 1-400) with S162A", "experiment": "Steady-state kinetics of S162A human MDD", "format": "biochemical", "outline": "as §1"}, "[5]": {"target": "T5, wild-type C-his tagged human MDD (Homo sapiens, UniProt P53602)", "T5 sequence (P53602 1-400)": "T1 sequence (P53602 1-400)", "experiment": "Steady-state kinetics of wild-type", "format": "biochemical", "outline": "as §1"}}, "note": "Substitutions are numbered along the chain they refer to. Where two headings read alike, the source gives them in different places.", "data": [{"compound": "Nc1ncnc2c1ncn2[C@@H]1O[C@H](COP(=O)(O)OP(=O)(O)OP(=O)(O)O)[C@H]2OC3(O[C@H]21)C([N+](=O)[O-])=CC(=[N+]([O-])[O-])C=C3[N+](=O)[O-]", "note": "(stereo partly shown) [TNP-ATP, 2’(3’)-O-(2,4,6-Trinitrophenyl)adenosine-5’-triphosphate]", "values": [{"measurement": "Kd", "setting": "[1]", "result": 550, "unit": "nM"}, {"measurement": "n (binding stoichiometry)", "setting": "[1]; WT, binding sites per 44 kDa subunit", "result": 0.77}]}, {"compound": "C[C@@](O)(CCOP(=O)(O)OP(=O)(O)O)CC(=O)O", "note": "[MVAPP, mevalonate 5-diphosphate]", "values": [{"measurement": "Km", "setting": "[2]; read-out: Km(RS-MVPP)", "result": 42.1, "unit": "µM"}, {"measurement": "Fold Inflation of Km for mevalonate diphosphate, N17A vs WT", "setting": "[3]; N17A vs WT, listed as R,S-MVAPP", "result": 14.7, "unit": "fold"}, {"measurement": "Km", "setting": "[3]; read-out: Km(R,S-MVAPP), Table 4", "result": "425 ± 74", "unit": "µM"}, {"measurement": "Km", "setting": "[3]; read-out: Km(RS-MVPP), elevated ATP (20 mM) and MgCl2 (22mM)", "result": "425 ± 74", "unit": "µM"}, {"measurement": "Km", "setting": "[4]; read-out: Km(RS-MVPP)", "result": "0.126 ± 0.0064", "unit": "mM"}, {"measurement": "Km", "setting": "[5]; read-out: Km(R,S-MVAPP), WT, Table 4", "result": "28.9 ± 3.3", "unit": "µM"}, {"measurement": "Km", "setting": "[5]; read-out: Km(RS-MVPP), WT C-his, 30°C, pH 7.0", "result": "28.9 ± 3.3", "unit": "µM"}]}, {"compound": "Nc1ncnc2c1ncn2[C@@H]1O[C@H](COP(=O)(O)OP(=O)(O)OP(=O)(O)O)[C@@H](O)[C@H]1O", "note": "[ATP]", "values": [{"measurement": "Km", "setting": "[2]; read-out: Km(ATP)", "result": 1700, "unit": "µM"}, {"measurement": "Km", "setting": "[3]; read-out: Km(ATP), elevated RS-MVPP (8.8 mM)", "result": "7700 ± 1200", "unit": "µM"}, {"measurement": "Km", "setting": "[4]; read-out: Km(ATP)", "result": "4.9 ± 1.3", "unit": "mM"}, {"measurement": "Km", "setting": "[5]; read-out: Km(ATP), WT C-his, 30°C, pH 7.0", "result": "690 ± 70", "unit": "µM"}]}]}
